Laboratory results as given in ChEMBL document CHEMBL1148376, “Synthesis, monoamine transporter binding properties, and behavioral pharmacology of a series of 3beta-(substituted phenyl)-2beta-(3'-substituted isoxazol-5-yl)tropanes” (J Med Chem, 2004).
The source made the active and inactive calls. No cut-off for these calls is given here.

Legend:
[1] = tested on: Mus musculus; experiment: Percent change from vehicle in locomotor activity in mice at 56 mg/kg (ip) in 1 h; format: functional
[2] = tested on: Mus musculus; experiment: Percent change from vehicle in locomotor activity in mice at 17 mg/kg (ip) in 3 h; format: functional
[3] = tested on: Rattus norvegicus; experiment: Drug discrimination effect of compound in rats, expressed as percent of rats choosing the cocaine lever at dose 5.6 mg/kg (ip); format: functional
[4] = tested on: Mus musculus; experiment: Percent change from vehicle in locomotor activity in mice at 17 mg/kg (ip) in 2 h; format: functional
[5] = tested on: Rattus norvegicus; experiment: Drug discrimination effect of compound in rats, expressed as percent of rats choosing the cocaine lever at dose 3 mg/kg (ip); format: functional
[6] = tested on: Rattus norvegicus; experiment: Effective dose for drug discrimination effect in rat (ip); format: functional
Summary of the method: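 Cocaine-trained rat drug discrimination, FR10, 10-min sessions. Compound in 0.5% methyl cellulose given ip 15 min before session, usually to 7-8 rats per dose. Doses were raised from ≤20% to ≥80% cocaine-lever choice, capped at 30 mg/kg, >50% loss of pressing, or side effects.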

[7] = tested on: Mus musculus; experiment: Percent change from vehicle in locomotor activity in mice at 56 mg/kg (ip) in 4 h; format: functional
[8] = tested on: Rattus norvegicus; experiment: Drug discrimination effect of compound in rats, expressed as percent of rats choosing the cocaine lever at dose 1.7 mg/kg (ip); format: functional
[9] = tested on: Mus musculus; experiment: Percent change from vehicle in locomotor activity in mice at 5.6 mg/kg (ip) in 4 h; format: functional
[10] = tested on: Rattus norvegicus; experiment: Drug discrimination effect of compound in rats, expressed as percent of rats choosing the cocaine lever at dose 10 mg/kg (ip); format: functional
[11] = tested on: Mus musculus; experiment: Percent change from vehicle in locomotor activity in mice at 5.6 mg/kg (ip) in 1 h; format: functional
[12] = tested on: Mus musculus; experiment: Percent change from vehicle in locomotor activity in mice at 56 mg/kg (ip) in 2 h; format: functional
[13] = tested on: Mus musculus; experiment: Percent change from vehicle in locomotor activity in mice at 5.6 mg/kg (ip) in 3 h; format: functional
[14] = tested on: Mus musculus; experiment: Percent change from vehicle in locomotor activity in mice at 5.6 mg/kg (ip) in 2 h; format: functional
[15] = tested on: Mus musculus; experiment: Percent change from vehicle in locomotor activity in mice at 17 mg/kg (ip) in 1 h; format: functional
[16] = tested on: Mus musculus; experiment: Percent change from vehicle in locomotor activity in mice at 17 mg/kg (ip) in 4 h; format: functional
[17] = tested on: Rattus norvegicus; experiment: Drug discrimination effect of compound in rats, expressed as percent of rats choosing the cocaine lever at dose 1 mg/kg (ip); format: functional
[18] = organism: Mus musculus; experiment: Effective dose for locomotor activity in mice in the peak hour.; format: functional
[19] = tested on: Mus musculus; experiment: Percent change from vehicle in locomotor activity in mice at 56 mg/kg (ip) in 3 h; format: functional
[20] = tested on: Rattus norvegicus; experiment: Drug discrimination effect of compound in rats, expressed as percent of rats choosing the cocaine lever at dose 17 mg/kg (ip); format: functional
[21] = tested on: Mus musculus; experiment: Percent change from vehicle in locomotor activity in mice at 10 mg/kg (ip) in 3 h; format: functional
[22] = tested on: Mus musculus; experiment: Percent change in locomotor activity in mice at 1 mg/kg i.p. in 2 h.; format: functional; settings: route intraperitoneal
Summary of the method: (§1)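 Mice habituated 1/2 h to photocell activity chambers, then injected ip with compound homogenized in 0.5% methyl cellulose (10 mL/kg); vehicle controls; N = 5 or 6 per dose. Photobeam interruptions recorded in 10-min bins for 4 h, grouped into 1-h bins; one-way ANOVA with Newman-Keuls post hoc test (p < 0.05).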

[23] = tested on: Mus musculus; experiment: Percent change in locomotor activity in mice at 3 mg/kg i.p. in 4 h.; format: functional; settings: route intraperitoneal; summary of the method: as §1
[24] = tested on: Mus musculus; experiment: Percent change from vehicle in locomotor activity in mice at 10 mg/kg (ip) in 1 h; format: functional
[25] = tested on: Mus musculus; experiment: Percent change in locomotor activity in mice at 1 mg/kg i.p. in 1 h.; format: functional; settings: route intraperitoneal
[26] = tested on: Mus musculus; experiment: Percent change in locomotor activity in mice at 3 mg/kg i.p. in 3 h.; format: functional; settings: route intraperitoneal; summary of the method: as §1
[27] = tested on: Mus musculus; experiment: Percent change in locomotor activity in mice at 3 mg/kg i.p. in 1 h.; format: functional; settings: route intraperitoneal; summary of the method: as §1
[28] = tested on: Mus musculus; experiment: Percent change from vehicle in locomotor activity in mice at 30 mg/kg (ip) in 1 h; format: functional
[29] = tested on: Mus musculus; experiment: Percent change locomotor activity in mice at 1 mg/kg i.p. in 3 h.; format: functional; settings: route intraperitoneal; summary of the method: as §1
[30] = tested on: Mus musculus; experiment: Percent change from vehicle in locomotor activity in mice at 0.3 mg/kg (ip) in 3 h; format: functional
[31] = tested on: Rattus norvegicus; experiment: Drug discrimination effect of compound in rats, expressed as percent of rats choosing the cocaine lever at dose 30 mg/kg (ip); format: functional
[32] = tested on: Mus musculus; experiment: Percent change from vehicle in locomotor activity in mice at 30 mg/kg (ip) in 3 h; format: functional
[33] = tested on: Mus musculus; experiment: Percent change from vehicle in locomotor activity in mice at 0.3 mg/kg (ip) in 4 h; format: functional
[34] = tested on: Mus musculus; experiment: Percent change in locomotor activity in mice at 3 mg/kg i.p. in 2 h.; format: functional; settings: route intraperitoneal; summary of the method: as §1
[35] = tested on: Mus musculus; experiment: Percent change from vehicle in locomotor activity in mice at 0.3 mg/kg (ip) in 1 h; format: functional
[36] = target: Sodium-dependent serotonin transporter (Rattus norvegicus, UniProt P31652); experiment: Inhibitory concentration required to inhibit serotonin transporter 5-HTT was determined by using [3H]paroxetine radioligand
Chain of Sodium-dependent serotonin transporter (P31652 whole entry): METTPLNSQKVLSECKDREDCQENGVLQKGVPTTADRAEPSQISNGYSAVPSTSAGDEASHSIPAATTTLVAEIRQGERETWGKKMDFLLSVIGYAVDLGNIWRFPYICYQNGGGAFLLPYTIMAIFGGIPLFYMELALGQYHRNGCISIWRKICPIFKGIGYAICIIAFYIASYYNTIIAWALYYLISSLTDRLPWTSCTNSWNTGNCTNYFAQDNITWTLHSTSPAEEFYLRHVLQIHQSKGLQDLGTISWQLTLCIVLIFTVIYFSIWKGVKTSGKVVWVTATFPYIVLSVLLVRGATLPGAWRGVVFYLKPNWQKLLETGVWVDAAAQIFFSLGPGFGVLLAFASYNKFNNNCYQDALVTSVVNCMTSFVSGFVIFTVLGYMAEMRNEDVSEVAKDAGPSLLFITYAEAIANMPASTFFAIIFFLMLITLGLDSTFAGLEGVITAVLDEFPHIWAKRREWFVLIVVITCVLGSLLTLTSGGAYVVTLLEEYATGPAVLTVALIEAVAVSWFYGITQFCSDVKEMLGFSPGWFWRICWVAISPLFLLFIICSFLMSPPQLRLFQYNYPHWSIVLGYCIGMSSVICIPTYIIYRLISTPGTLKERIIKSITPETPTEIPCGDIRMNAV
Summary of the method: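 Competition binding at the 5-HTT with 0.2 nM [3H]paroxetine (final concentration). Other procedures follow earlier published methods.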

[37] = tested on: Mus musculus; experiment: Percent change from vehicle in locomotor activity in mice at 30 mg/kg (ip) in 2 h; format: functional
[38] = target: Norepinephrine transporter (Rattus norvegicus, UniProt Q9WTR4); experiment: Binding affinity towards norepinephrine transporter was determined by using [3H]nisoxetine radioligand
Chain of Norepinephrine transporter (Q9WTR4 whole entry): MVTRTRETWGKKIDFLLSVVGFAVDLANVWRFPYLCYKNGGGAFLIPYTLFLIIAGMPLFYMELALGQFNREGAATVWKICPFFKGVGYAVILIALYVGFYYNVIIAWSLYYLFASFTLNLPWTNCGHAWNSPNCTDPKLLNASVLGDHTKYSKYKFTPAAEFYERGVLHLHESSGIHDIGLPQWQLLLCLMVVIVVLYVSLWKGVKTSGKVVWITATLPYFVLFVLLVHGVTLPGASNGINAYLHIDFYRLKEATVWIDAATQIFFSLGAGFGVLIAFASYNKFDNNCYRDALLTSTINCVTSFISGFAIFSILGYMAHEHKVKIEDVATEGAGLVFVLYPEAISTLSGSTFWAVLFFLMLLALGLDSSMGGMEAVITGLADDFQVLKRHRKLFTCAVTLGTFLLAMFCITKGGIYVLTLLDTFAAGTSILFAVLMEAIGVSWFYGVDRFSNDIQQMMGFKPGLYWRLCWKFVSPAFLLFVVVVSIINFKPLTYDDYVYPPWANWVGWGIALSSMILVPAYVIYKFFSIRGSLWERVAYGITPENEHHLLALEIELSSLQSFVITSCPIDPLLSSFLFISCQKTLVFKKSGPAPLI
Summary of the method: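 Competition binding at the NET with 0.5 nM [3H]nisoxetine (final concentration). Other procedures follow earlier published methods.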

[39] = target: Sodium-dependent dopamine transporter (Rattus norvegicus, UniProt P23977); experiment: Inhibitory concentration required to inhibit dopamine transporter DAT was determined by using [3H]WIN-35428 radioligand
Chain of Sodium-dependent dopamine transporter (P23977 whole entry): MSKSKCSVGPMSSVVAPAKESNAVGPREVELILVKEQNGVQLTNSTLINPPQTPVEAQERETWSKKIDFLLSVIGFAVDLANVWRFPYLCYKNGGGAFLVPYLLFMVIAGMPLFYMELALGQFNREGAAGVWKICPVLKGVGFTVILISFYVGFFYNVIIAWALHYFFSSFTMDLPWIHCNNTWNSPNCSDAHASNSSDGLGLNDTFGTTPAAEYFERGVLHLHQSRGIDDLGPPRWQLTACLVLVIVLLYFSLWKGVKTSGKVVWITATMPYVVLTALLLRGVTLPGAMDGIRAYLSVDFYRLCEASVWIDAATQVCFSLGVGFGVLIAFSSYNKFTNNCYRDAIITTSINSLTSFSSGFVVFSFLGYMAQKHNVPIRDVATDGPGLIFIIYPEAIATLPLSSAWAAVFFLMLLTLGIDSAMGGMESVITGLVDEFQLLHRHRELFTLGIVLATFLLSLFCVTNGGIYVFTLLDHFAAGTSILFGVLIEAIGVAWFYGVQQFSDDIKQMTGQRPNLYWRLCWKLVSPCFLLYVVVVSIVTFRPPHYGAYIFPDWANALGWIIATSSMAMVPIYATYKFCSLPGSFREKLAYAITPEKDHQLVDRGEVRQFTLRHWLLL
Summary of the method: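 Competition binding at the DAT with 0.5 nM [3H]WIN35,428 (final concentration). Other procedures follow earlier published methods.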

[40] = tested on: Mus musculus; experiment: Percent change from vehicle in locomotor activity in mice at 10 mg/kg (ip) in 2 h; format: functional
[41] = tested on: Mus musculus; experiment: Percent change in locomotor activity in mice at 1 mg/kg i.p. in 4 h.; format: functional; settings: route intraperitoneal; summary of the method: as §1
[42] = organism: Mus musculus; experiment: Effective dose was evaluated for locomotor activity in mice in the peak hour; No stimulation; format: functional, organism-based
[43] = tested on: Mus musculus; experiment: Percent change from vehicle in locomotor activity in mice at 30 mg/kg (ip) in 4 h; format: functional
[44] = tested on: Mus musculus; experiment: Percent change from vehicle in locomotor activity in mice at 10 mg/kg (ip) in 4 h; format: functional
[45] = tested on: Mus musculus; experiment: Percent change from vehicle in locomotor activity in mice at 0.3 mg/kg (ip) in 2 h; format: functional

## COC(=O)[C@@H]1C2CC[C@@H](C[C@@H]1OC(=O)c1ccccc1)N2C (single isomer, unassigned) [COCAINE]
[1]
  Change: 452%
[2]
  Change: -53%
[3]
  Drug discrimination effect: 82%
[4]
  Change: -7%
[5]
  Drug discrimination effect: 59%
[6]
  ED50: 2.64 mg/kg
[7]
  Change: -24%
[8]
  Drug discrimination effect: 32%
[9]
  Change: -1%
[10]
  Drug discrimination effect: 97%
[11]
  Change: 5%
[12]
  Change: 201%
[13]
  Change: -53%
[14]
  Change: -26%
[15]
  Change: 179%
[16]
  Change: -26%
[17]
  Drug discrimination effect: 21%
[18]
  ED50: 18.8 mg/kg
[19]
  Change: -47%

## Cc1ccc(-c2cc(C3C(c4ccc(C)cc4)CC4CCC3N4C)on2)cc1 (configuration not stated)
[20]
  Drug discrimination effect: 33%
[21]
  Change: -38%
[22]
  Change: -6%
[23]
  Change: 29%
[24]
  Change: -30%
[5]
  Drug discrimination effect: 0%
[25]
  Change: -5%
[26]
  Change: 73%
[27]
  Change: 1%
[28]
  Change: -19%
[29]
  Change: 76%
[30]
  Change: 102%
[10]
  Drug discrimination effect: 0%
[31]
  Drug discrimination effect: 67%
[32]
  Change: -37%
[33]
  Change: -48%
[34]
  Change: 10%
[35]
  Change: -17%
[36]
  IC50: > 100 µM
[37]
  Change: -26%
[38]
  IC50: > 100 µM
[39]
  IC50: 0.013 µM
[40]
  Change: 34%
[41]
  Change: -30%
[42]
  ED50: inactive
[43]
  Change: -43%
[44]
  Change: -7%
[45]
  Change: 60%
